Measured values: ChEMBL document CHEMBL2169815, “Synthesis and structure-activity relationships of lapacho analogues. 1. Suppression of human keratinocyte hyperproliferation by 2-substituted naphtho[2,3-b]furan-4,9-diones, activation by enzymatic one- and two-electron reduction, and intracellular generation of superoxide” (J Med Chem, 2012)

Legend:
HaCaT [1] = assay: Antihyperproliferative activity against human HaCaT cells after 48 hrs by phase contrast microscopy; type: functional, cell-based
In short: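 HaCaT keratinocytes were exposed for 48 h, then dispersed cells were counted under phase contrast. Inhibition was (1 − test/control) × 100, with test N = 3 and control N = 6–8, checked by Student's t test (P < 0.05). IC50 came from nonlinear regression.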

HaCaT [2] = assay: Cytotoxicity against human HaCaT cells assessed as LDH release at 2 uM after 4 hrs by UV method; type: cell-based
In short: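 HaCaT cells were given compound at 2 μM for 4 h at 37 °C. Extracellular LDH in the supernatant was read by the UV method with pyruvate and NADH and reported as mU/mL. Vehicle control was 0.2% DMSO in medium; Brij 35 plus ultrasound was the positive control. N = 3.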

HaCaT [3] = assay: Induction of superoxide generation in human HaCaT cells at 50 uM after 30 min by flow cytometry (reference value: 7.1 +/- 5.2 ); type: functional
[4] = biological target: T1, NADPH--cytochrome P450 reductase (Homo sapiens, UniProt P16435); assay: Activity of human recombinant cytochrome P450 reductase assessed as rate of superoxide generation measuring SOD-inhibitable reduction of succinoylated cytochrome c per 2 mU enzyme at 100 umol/ml by spectrophotometry in presence of catalase and DTPA (reference value: 0.2 +/- 0.1 micomol/L/min)
T1 sequence (P16435 whole entry): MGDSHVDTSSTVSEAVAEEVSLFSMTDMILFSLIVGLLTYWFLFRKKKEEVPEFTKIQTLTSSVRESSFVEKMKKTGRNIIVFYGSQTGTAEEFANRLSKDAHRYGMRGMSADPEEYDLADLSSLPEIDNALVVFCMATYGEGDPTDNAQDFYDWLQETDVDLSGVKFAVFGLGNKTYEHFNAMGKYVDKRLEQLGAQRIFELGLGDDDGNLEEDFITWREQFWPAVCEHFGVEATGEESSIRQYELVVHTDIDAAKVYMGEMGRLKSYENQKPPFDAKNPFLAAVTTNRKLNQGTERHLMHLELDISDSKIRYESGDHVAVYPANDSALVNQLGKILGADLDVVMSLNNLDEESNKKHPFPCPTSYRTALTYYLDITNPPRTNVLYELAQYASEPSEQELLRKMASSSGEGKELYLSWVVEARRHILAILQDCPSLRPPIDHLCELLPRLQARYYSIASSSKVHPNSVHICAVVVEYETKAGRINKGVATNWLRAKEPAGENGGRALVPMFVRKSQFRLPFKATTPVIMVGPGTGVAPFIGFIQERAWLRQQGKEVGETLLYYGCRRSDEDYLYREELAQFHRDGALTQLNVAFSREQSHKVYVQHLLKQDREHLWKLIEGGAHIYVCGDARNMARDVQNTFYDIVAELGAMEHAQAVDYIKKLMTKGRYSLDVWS

HaCaT [5] = assay: Activity in dicoumarol-treated human HaCaT cells assessed as superoxide generation by flow cytometry (reference value: 407.59 +/- 68.7 ); type: functional
HaCaT [6] = assay: Ratio of compound IC50 to anthralin IC50 for human HaCaT cells; type: functional
HaCaT [7] = assay: Ratio of compound IC50 to beta-lapachone IC50 for human HaCaT cells; type: functional
[8] = biological target: NQO1 protein (Homo sapiens) (UniProt Q3B792); assay: Activity of human recombinant NQO-1 assessed as rate of superoxide generation measuring SOD-inhibitable reduction of succinoylated cytochrome c per unit enzyme at 25 umol/ml by spectrophotometry in presence of catalase and DTPA (reference value: 0.2 +/- 0.1 micomol/L/min)
NQO1 protein (Homo sapiens), sequence (Q3B792 as listed by the source): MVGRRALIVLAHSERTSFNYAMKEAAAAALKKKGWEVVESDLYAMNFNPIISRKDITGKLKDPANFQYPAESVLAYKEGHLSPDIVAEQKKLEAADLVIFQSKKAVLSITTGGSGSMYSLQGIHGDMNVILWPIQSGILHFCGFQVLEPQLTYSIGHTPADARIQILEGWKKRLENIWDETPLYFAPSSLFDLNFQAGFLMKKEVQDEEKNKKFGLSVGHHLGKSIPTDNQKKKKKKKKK

HaCaT [9] = assay: Induction of superoxide generation in human HaCaT cells at 5 micomol/L after 18 hrs by flow cytometry (reference value: 367.5 +/- 80.1 ); type: functional
In short: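 HaCaT cells grown 24 h at 37 °C in DMEM with 10% FBS, then given compound at 5 μM for 18 h (0.1% DMSO final). DHE loaded for 30 min in the dark. Cells trypsinized and 2-OH-E⁺ fluorescence measured by flow cytometry (FL2, 550–600 nm) on 10000 live cells, dead cells gated out. Mean fluorescence intensity, mean ± SD, N = 3. DMSO-only control.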

Row | SMILES | IC50 (HaCaT [1]) | Activity (HaCaT [2]) | also measured
1 | CC(=O)Oc1c2ccccc2c(OC(C)=O)c2oc(C(=O)c3ccccc3)cc12 | 0.92 µM | 193 mU/ml | –
2 | CCOC(=O)c1cc2c(o1)C(=O)c1ccccc1C2=O | 0.61 µM | 187 mU/ml | –
3 | O=C(c1ccccc1)c1cc2c(o1)C(=O)c1ccccc1C2=O | 0.72 µM | 318 mU/ml | –
4 | CCc1noc(-c2cc3c(o2)C(=O)c2ccccc2C3=O)n1 | 0.17 µM | 157 mU/ml | Flu intensity (HaCaT [3]): 17; Activity [4]: 1.8 µmol/L/min; Flu intensity (HaCaT [5]): 1279; Ratio IC50 (HaCaT [6]): 4; Ratio IC50 (HaCaT [7]): 5; Activity [8]: 1.9 µmol/L/min; Flu intensity (HaCaT [9]): 1287
5 | CCN(CC)C(=O)c1cc2c(o1)C(=O)c1ccccc1C2=O | 0.24 µM | 226 mU/ml | –
6 | CC1=CC(=O)c2ccccc2C1=O [MENADIONE] | 15.8 µM | – | Flu intensity (HaCaT [3]): 44; Activity [4]: 2.1 µmol/L/min; Flu intensity (HaCaT [5]): 457.2; Activity [8]: 1 µmol/L/min; Flu intensity (HaCaT [9]): 431.9
7 | CCCOC(=O)c1cc2c(o1)C(=O)c1ccccc1C2=O | 1.32 µM | – | –
8 | O=C1c2ccccc2C(=O)c2oc(/C=C/c3ccccc3)cc21 | > 30 µM | – | –
9 | N#Cc1ccc(/C=C/c2cc3c(o2)C(=O)c2ccccc2C3=O)cc1 | 7.73 µM | – | –
10 | O=C1c2ccccc2C(=O)c2oc(/C=N/O)cc21 | 2.34 µM | – | –
11 | N#Cc1cc2c(o1)C(=O)c1ccccc1C2=O | 0.89 µM | 181 mU/ml | –
12 | CC(C)OC(=O)c1cc2c(o1)C(=O)c1ccccc1C2=O | 0.99 µM | – | –
13 | O=C(c1cc2c(o1)C(=O)c1ccccc1C2=O)c1cccs1 | 0.67 µM | 169 mU/ml | –
14 | O=C(OCc1cccs1)c1cc2c(o1)C(=O)c1ccccc1C2=O | 14.3 µM | – | –
15 | CCC(=O)c1cc2c(OC(C)=O)c3ccccc3c(OC(C)=O)c2o1 | 0.8 µM | 185 mU/ml | –
16 | CCC(=O)c1cc2c(o1)C(=O)c1ccccc1C2=O | 0.63 µM | 270 mU/ml | –
17 | O=C1c2ccccc2C(=O)c2occc21 | 3.85 µM | – | Flu intensity (HaCaT [3]): 13; Activity [4]: 2.2 µmol/L/min; Flu intensity (HaCaT [5]): 601.1; Activity [8]: 0.4 µmol/L/min; Flu intensity (HaCaT [9]): 452.5
18 | O=C1c2ccccc2C(=O)c2oc(-c3nnn[nH]3)cc21 | > 30 µM | 380 mU/ml | –
19 | O=C(c1cccnc1)c1cc2c(o1)C(=O)c1ccccc1C2=O | 0.37 µM | 202 mU/ml | –
20 | O=C1c2ccccc2C(=O)c2oc([N+](=O)[O-])cc21 | 2 µM | – | –

Row | SMILES | IC50 (HaCaT [1]) | Activity (HaCaT [2]) | also measured
21 | O=C(c1ccco1)c1cc2c(o1)C(=O)c1ccccc1C2=O | 0.55 µM | 167 mU/ml | –
22 | CC(C)COC(=O)c1cc2c(o1)C(=O)c1ccccc1C2=O | 2.86 µM | – | –
23 | CC1(C)CCC2=C(O1)c1ccccc1C(=O)C2=O [LAPACHONE] | 0.9 µM | 268 mU/ml | –
24 | O=C1c2c(O)cccc2Cc2cccc(O)c21 [ANTHRALIN] | – | 239 mU/ml | –
25 | O=C(O)/C=C/c1cc2c(o1)C(=O)c1ccccc1C2=O | > 30 µM | – | –
26 | CCOC(=O)C(=Cc1cc2c(o1)C(=O)c1ccccc1C2=O)C(=O)OCC | 1.11 µM | 186 mU/ml | –
27 | O=Cc1cc2c(o1)C(=O)c1ccccc1C2=O | 2.76 µM | 186 mU/ml | –
28 | CC(C)C(=O)c1cc2c(o1)C(=O)c1ccccc1C2=O | 0.44 µM | – | –
29 | O=C(OCc1ccccc1)c1cc2c(o1)C(=O)c1ccccc1C2=O | > 30 µM | – | –
30 | CC(=O)c1cc2c(o1)C(=O)c1ccccc1C2=O [NAPABUCASIN] | – | 255 mU/ml | Flu intensity (HaCaT [3]): 20.5; Activity [4]: 3 µmol/L/min; Flu intensity (HaCaT [5]): 741.4; Activity [8]: 1.4 µmol/L/min; Flu intensity (HaCaT [9]): 725.5
31 | O=C(OC1CCCCC1)c1cc2c(o1)C(=O)c1ccccc1C2=O | 2.93 µM | – | –
32 | O=C(Oc1ccccc1)c1cc2c(o1)C(=O)c1ccccc1C2=O | > 30 µM | – | –
33 | CCOC(=O)/C=C/c1cc2c(o1)C(=O)c1ccccc1C2=O | 2.51 µM | – | –
34 | COC(=O)c1cc2c(o1)C(=O)c1ccccc1C2=O | 0.92 µM | 190 mU/ml | –
35 | CCc1cc2c(o1)C(=O)c1ccccc1C2=O | 12.2 µM | – | –
36 | O=C(O)c1cc2c(o1)C(=O)c1ccccc1C2=O | > 30 µM | – | –
37 | COc1c2ccccc2c(OC)c2oc(C(=O)c3ccccc3)cc12 | > 30 µM | – | –
38 | CCC(=O)c1cc2c(OC)c3ccccc3c(OC)c2o1 | > 30 µM | – | –
39 | Cc1cc2c(o1)C(=O)c1ccccc1C2=O | 7.54 µM | – | Flu intensity (HaCaT [3]): 6.4; Activity [4]: 1.2 µmol/L/min; Flu intensity (HaCaT [5]): 830.9; Activity [8]: 0.2 µmol/L/min; Flu intensity (HaCaT [9]): 420.2
40 | O=C(OCc1ccco1)c1cc2c(o1)C(=O)c1ccccc1C2=O | 8.23 µM | – | –
